Here are results for 10 compounds from ChEMBL document CHEMBL1275272, “Synthesis, characterization and antimicrobial activity of some disubstituted 1,3,4-oxadiazoles carrying 2-(aryloxymethyl)phenyl moiety” (2010).

Values after ≈ are worked out from the molar mass of the structure shown. A value given as a limit tells only on which side of the number the result lay.

Holding throughout (format): functional
Assay [1] relates to Staphylococcus aureus. The assay is described as follows: Antibacterial activity against Staphylococcus aureus after 16 to 18 hrs by serial dilution method. Particulars: for MIC: Staphylococcus aureus. In outline: (§1)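 The test compound was dissolved in DMF and serially diluted. A standard drop of the prepared microbial culture was added to each dilution, and tubes were incubated at 37 °C for 16–18 h. MIC was taken as the highest dilution that stayed clear with no visible turbidity.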

The test system of assay [2] is Escherichia coli. The assay can be described thus: Antibacterial activity against Escherichia coli after 16 to 18 hrs by serial dilution method. Particulars: for MIC: Escherichia coli. In outline:
as §1

Assay [3] deals with Pseudomonas aeruginosa. The assay is described as follows: Antibacterial activity against Pseudomonas aeruginosa after 16 to 18 hrs by serial dilution method. The settings on record: for MIC: Pseudomonas aeruginosa. In outline: as §1
For assay [4], the system named is Klebsiella pneumoniae. The assay is described as follows: Antibacterial activity against Klebsiella pneumoniae after 16 to 18 hrs by serial dilution method. Particulars: for MIC: Klebsiella pneumoniae.
In assay [5] the test system is Talaromyces marneffei. The assay is described as follows: Antifungal activity against Penicillium marneffei after 16 to 18 hrs by serial dilution method. Particulars: for MIC: Talaromyces marneffei. In outline:
as §1

Assay [6] relates to Trichophyton mentagrophytes. The assay is described as follows: Antifungal activity against Trichophyton mentagrophytes after 16 to 18 hrs by serial dilution method. Particulars: for MIC: Trichophyton mentagrophytes.
Assay [7] has as its system Aspergillus flavus. The assay can be described thus: Antifungal activity against Aspergillus flavus after 16 to 18 hrs by serial dilution method. Particulars: for MIC: Aspergillus flavus. A digest of the protocol: as §1
Assay [8] deals with Aspergillus fumigatus. The assay is described as follows: Antifungal activity against Aspergillus fumigatus after 16 to 18 hrs by serial dilution method. Particulars: for MIC: Aspergillus fumigatus.

In general, MIC refers to the least concentration at which growth counts as inhibited.

On to `Cc1ccc(OCc2ccccc2-c2nn(CNc3cccc(C(F)(F)F)c3)c(=S)o2)cc1`, for which the “inhibition zone (IZ)” value in assay [1], in assay [2], in assay [3], in assay [4], in assay [5] and in assay [6] was 16 mm in each case. Besides, the “inhibition zone (IZ)” value in assay [7] and in assay [8] was 16 mm each time. The MIC in assay [1], in assay [2], in assay [3], in assay [4], in assay [5] and in assay [6] was 6.25 µg/mL (≈ 13.3 µM) throughout. Moreover, the MIC in assay [7] and in assay [8] was 6.25 µg/mL (≈ 13.3 µM) in each case.
`Cc1ccc(OCc2ccccc2-c2nnc(-c3cccc4ncccc34)o2)cc1`: the “inhibition zone (IZ)” value in assay [1], in assay [2], in assay [3], in assay [4], in assay [5] and in assay [6] was under 10 mm throughout. The “inhibition zone (IZ)” value in assay [7] and in assay [8] was under 10 mm each time. Also, the MIC in assay [1], in assay [2], in assay [3], in assay [4], in assay [5] and in assay [6] was 25 µg/mL (≈ 63.5 µM) each time. For the same compound, the MIC in assay [7] and in assay [8] was 25 µg/mL (≈ 63.5 µM) each time.
Consider `Cc1ccccc1OCc1ccccc1-c1nnc(-c2cccc(Br)c2)o1`, for which the “inhibition zone (IZ)” value in assay [1], in assay [2], in assay [3], in assay [4], in assay [5] and in assay [6] was under 10 mm each time. Also, the “inhibition zone (IZ)” value in assay [7] and in assay [8] was under 10 mm in each case. Moreover, the MIC in assay [1], in assay [2], in assay [3], in assay [4], in assay [5] and in assay [6] was 25 µg/mL (≈ 59.3 µM) each time. The MIC in assay [7] and in assay [8] was 25 µg/mL (≈ 59.3 µM) throughout.
Take `FC(F)(F)c1cccc(NCn2nc(-c3ccccc3COc3ccc(Cl)cc3)oc2=S)c1`: the “inhibition zone (IZ)” value in assay [1], in assay [2], in assay [3], in assay [4], in assay [5] and in assay [6] was 16 mm throughout. Further, the “inhibition zone (IZ)” value in assay [7] and in assay [8] was 16 mm each time. Further, the MIC in assay [1], in assay [2], in assay [3], in assay [4], in assay [5] and in assay [6] was 6.25 µg/mL (≈ 12.7 µM) throughout. The MIC in assay [7] and in assay [8] was 6.25 µg/mL (≈ 12.7 µM) each time.
As to `Clc1ccc(OCc2ccccc2-c2nnc(-c3cccc4ncccc34)o2)cc1`, the “inhibition zone (IZ)” value in assay [1], in assay [2], in assay [3], in assay [4], in assay [5] and in assay [6] was under 10 mm each time. In addition, the “inhibition zone (IZ)” value in assay [7] and in assay [8] was under 10 mm in each case. In addition, the MIC in assay [1], in assay [2], in assay [3], in assay [4], in assay [5] and in assay [6] was 25 µg/mL (≈ 60.4 µM) throughout. Moreover, the MIC in assay [7] and in assay [8] was 25 µg/mL (≈ 60.4 µM) each time.
In the case of `Cc1ccc(OCc2ccccc2-c2nnc(-c3cc(C)cc(C)c3)o2)cc1`, the “inhibition zone (IZ)” value in assay [1], in assay [2], in assay [3], in assay [4], in assay [5] and in assay [6] was 11 mm throughout. Also, the “inhibition zone (IZ)” value in assay [7] and in assay [8] was 11 mm each time. Besides, the minimal inhibitory concentration (MIC) in assay [1], in assay [2], in assay [3], in assay [4], in assay [5] and in assay [6] was 12.5 µg/mL (≈ 33.7 µM) throughout. Besides, the MIC in assay [7] and in assay [8] was 12.5 µg/mL (≈ 33.7 µM) in each case.
As for `Cc1cccc(OCc2ccccc2-c2nnc(-c3ccc(Cl)cc3)o2)c1`, the “inhibition zone (IZ)” value in assay [1], in assay [2], in assay [3], in assay [4], in assay [5] and in assay [6] was under 10 mm in each case. Besides, the “inhibition zone (IZ)” value in assay [7] and in assay [8] was under 10 mm throughout. In addition, the MIC in assay [1], in assay [2], in assay [3], in assay [4], in assay [5] and in assay [6] was 25 µg/mL (≈ 66.3 µM) in each case. Besides, the MIC in assay [7] and in assay [8] was 25 µg/mL (≈ 66.3 µM) each time.
In the case of `Cc1ccc(OCc2ccccc2-c2nnc(-c3ccccc3F)o2)cc1`, the “inhibition zone (IZ)” value in assay [1], in assay [2], in assay [3], in assay [4], in assay [5] and in assay [6] was 16 mm each time. In addition, the “inhibition zone (IZ)” value in assay [7] and in assay [8] was 16 mm throughout. For the same compound, the MIC in assay [1], in assay [2], in assay [3], in assay [4], in assay [5] and in assay [6] was 6.25 µg/mL (≈ 17.3 µM) in each case. For the same compound, the MIC in assay [7] and in assay [8] was 6.25 µg/mL (≈ 17.3 µM) each time.
Turning to `Cc1ccc(OCc2ccccc2-c2nn(CN3CCOCC3)c(=S)o2)cc1`, the “inhibition zone (IZ)” value in assay [1], in assay [2], in assay [3], in assay [4], in assay [5] and in assay [6] was 11 mm each time. Further, the “inhibition zone (IZ)” value in assay [7] and in assay [8] was 11 mm throughout. Besides, the MIC in assay [1], in assay [2], in assay [3], in assay [4], in assay [5] and in assay [6] was 12.5 µg/mL (≈ 31.4 µM) each time. Besides, the MIC in assay [7] and in assay [8] was 12.5 µg/mL (≈ 31.4 µM) each time.
On to `Clc1ccc(OCc2ccccc2-c2nnc(-c3ccc(Cl)cc3)o2)cc1`, for which the “inhibition zone (IZ)” value in assay [1], in assay [2], in assay [3], in assay [4], in assay [5] and in assay [6] was under 10 mm throughout. The “inhibition zone (IZ)” value in assay [7] and in assay [8] was under 10 mm each time. Also, the MIC in assay [1], in assay [2], in assay [3], in assay [4], in assay [5] and in assay [6] was 25 µg/mL (≈ 62.9 µM) in each case. The minimum inhibitory concentration (MIC) in assay [7] and in assay [8] was 25 µg/mL (≈ 62.9 µM) throughout.
